Sampled rows, rich in hits. Any-hit rate of the full collection: about 2.2%.
dFosB act – mouse delta FosB homodimer activation | P13346 | purified delta FosB, TAMRA-CDK5 oligo fluorescence polarization; percent of positive-control signal above neutral wells | activation, % at 25 µM | hit rate 0.99% among 340,000 | AID 493131;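 active = mean activation above about 17%, with every replicate also reaching it, limit read from the data, passing the limit was not always enough; inconclusive = only one of the two conditions met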
Target sequence (P13346 whole entry, looked up): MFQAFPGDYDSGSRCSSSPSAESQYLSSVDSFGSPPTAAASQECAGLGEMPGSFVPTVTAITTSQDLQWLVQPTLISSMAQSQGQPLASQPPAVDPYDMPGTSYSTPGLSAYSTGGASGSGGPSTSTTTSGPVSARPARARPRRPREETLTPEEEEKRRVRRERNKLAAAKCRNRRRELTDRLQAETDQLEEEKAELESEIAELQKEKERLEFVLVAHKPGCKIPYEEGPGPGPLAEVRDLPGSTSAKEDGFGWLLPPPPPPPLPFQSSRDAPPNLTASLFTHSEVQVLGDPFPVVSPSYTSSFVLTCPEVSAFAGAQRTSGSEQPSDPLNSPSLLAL
CDK5 p35 inh – inhibitors of human CDK5/p35 kinase. Q00535+Q15078. Recombinant CDK5/p35, ADP-Glo luminescence, 60 min. inhibition, % at 10 µM. hit rate 0.01% among 330,000;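 active = highest replicate inhibition of at least 50% and at least 75% of replicates reaching 50%; inconclusive = only one of the two criteria met; inactive = both criteria failed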
Rtt109 Vps75 – blocks Candida albicans Rtt109/Vps75 acetyltransferase activity; hit rate 0.16% among 330,000; inhibition, % at 34.9 µM; purified Rtt109/Vps75, ThioGlo CoA-SH fluorescence, 4 h;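 active = inhibition of at least 50% in every replicate; inconclusive = best replicate reaches 50% inhibition but some replicates fall short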
Target sequence (Q5AAJ8 whole entry, looked up): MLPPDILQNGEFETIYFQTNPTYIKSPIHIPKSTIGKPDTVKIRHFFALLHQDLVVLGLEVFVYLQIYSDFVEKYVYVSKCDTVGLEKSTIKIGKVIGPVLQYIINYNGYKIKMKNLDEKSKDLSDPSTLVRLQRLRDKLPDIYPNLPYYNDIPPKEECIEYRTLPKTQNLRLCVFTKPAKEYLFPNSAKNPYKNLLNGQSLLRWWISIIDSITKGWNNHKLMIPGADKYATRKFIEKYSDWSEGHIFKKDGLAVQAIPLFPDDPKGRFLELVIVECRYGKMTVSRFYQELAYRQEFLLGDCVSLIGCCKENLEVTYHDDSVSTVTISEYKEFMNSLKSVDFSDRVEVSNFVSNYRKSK
CAL PDZ FP-1 – CAL PDZ (human) peptide binding inhibition; Q9HD26; purified CAL PDZ, TMR-peptide fluorescence polarization, 1 h; inhibition, % at 24.9 µM; hit rate 0.92% among 300,000;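 active = mean inhibition of at least 30% with at least half of replicates also reaching 30%; inconclusive = no clear call, values can overlap the other calls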
CAL PDZ FP-2 – human CAL PDZ-peptide interaction inhibition | hit rate 0.02% among 330,000 | Q9HD26 | purified CAL PDZ, TMR-peptide fluorescence polarization, 1 h | inhibition, % at 20 µM;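 active = highest replicate inhibition of at least 40%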
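Read-out basis: mP drop reported as inhibition | Assay system: Tagged CAL PDZ protein CerCALP, purified | Benchmarks: Unlabelled peptide for full inhibition, DMSO wells as neutral | Schedule: 1 h incubation at room temperature before polarization reading | Buffer or medium: Sodium phosphate/NaCl buffer pH 7.4 with TCEP, IgG, Thesit | Doses: Single point, 20 µM | Measured by: Fluorescence polarization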
Dyrk1A ADPGlo – inhibitors of rat Dyrk1A kinase | Q63470 | hit rate 0.43% among 310,000 | AID 504441 | inhibition, % at 12.5 µM | ADP-Glo luminescence, NFATc1 peptide; in the data active = inhibition above about 50%
Large screens that a line does not name were inactive.

Cc1cc2oc(=O)cc(CN3CCN(Cc4ccccc4)CC3)c2cc1O	none
O=C(c1nc2ccc(Cl)cn2c1CN1CCC(CO)CC1)N1CCc2ccccc2C1	CAL PDZ FP-1 38.0
CC(=O)Nc1ccc(N2N=C(C)C(N=Nc3ccccc3)C2=O)cc1 (stereo not given)	none
CCOc1ccc(NC(=O)CNC(=O)c2ccc([N+](=O)[O-])cc2)cc1	none (no result: Dyrk1A ADPGlo)
O=C(Nc1ccnn1C1CCN(CC2CC=CCC2)CC1)c1ccccc1Cl (stereo not given)	CAL PDZ FP-1 51.4
CCCOc1ccc(NC(=O)C(=O)NCCCn2ccnc2)cc1	none
COc1ccc(C(C)(C)C)cc1NC(=O)COC(=O)C1=NNC(=O)CC1	CAL PDZ FP-1 133 (no result: Dyrk1A ADPGlo)
COc1ccc(C/C(C)=N/NC(=O)c2cccnc2)cc1	none
O=C(c1ccc(Cl)cc1)N1CCC(N2CCC(C(=O)N3CCOCC3)CC2)CC1	none
O=C(c1cc(Cl)ccc1F)N1CCCC(Nc2ccc3c(c2)OCCO3)C1 (stereo not given)	CAL PDZ FP-1 36.8
COc1ccc(NC(=O)CCN2C(=O)C3CC=CCC3C2=O)cc1S(=O)(=O)N1CCCCC1 (stereo not given)	none
CC1CCc2c(sc3nc(CSc4ncn[nH]4)[nH]c(=O)c23)C1 (stereo not given)	none
C=CCOc1c(Br)cc(/C=C2/C(=O)ON=C2C)cc1OC	none
CC(C)CNC(=S)NC1CCCC1	CAL PDZ FP-1 139.5 (no result: CAL PDZ FP-2)
CN(CCNC(=O)c1c[nH]c2c1ccc1ccccc12)CCNC(=O)c1c[nH]c2c1ccc1ccccc12	dFosB act 44 (no result: Dyrk1A ADPGlo)
CCOC(=O)C1=C(C)NC(C)=C(C(=O)OCC)C1c1ccc(C)o1	CAL PDZ FP-1 73.9
COc1cc(NC(=O)CN(C)CCOc2ccccc2)c(C)cc1[N+](=O)[O-]	CAL PDZ FP-1 41.6
C=C(C)CCC(C)N1CCC(n2nccc2NC(=O)CCCc2ccccc2)CC1 (stereo not given)	CAL PDZ FP-1 42
C/C(=N\NC(=O)c1nn(C)c(C)c1Br)c1cccc(NC(=O)c2ccoc2C)c1	none
O=C(CSc1nnc(CNC(=O)c2ccccc2F)o1)NC1CCCC1	CAL PDZ FP-1 37
CN(C)CCNC(=O)c1cccc2[nH]c(-c3ccncc3)nc12	dFosB act 38
Cc1nnsc1C(=O)Nc1cccc(Cl)c1	CAL PDZ FP-1 73.8
O=C1OCCC1Sc1nnnn1-c1ccc(Cl)cc1 (stereo not given)	none
Cc1ccc(-c2nc3ccccc3c(=O)o2)cc1	CAL PDZ FP-1 48
Cc1ccc(C(=O)NN2C(=O)c3ccc(S(=O)(=O)c4ccc(C(=O)O)cc4)cc3C2=O)cc1	CAL PDZ FP-1 46.9
COc1ccc(C(=O)CC(=O)c2ccc(C(C)(C)C)cc2)cc1	none
CCOC(=O)Cn1c2ccccc2c2nc3ccccc3nc21	CAL PDZ FP-1 42.3
CC(C)(C)C(=O)NC(=S)Nc1ccc(S(=O)(=O)Nc2nccs2)cc1	none (no result: Rtt109 Vps75)
COC(=O)C(NC(C)=O)(Nc1ccc(C)cn1)C(F)(F)F (stereo not given)	none (no result: Dyrk1A ADPGlo)
Cn1c(=O)n(C)c2cc(NC(=O)c3ccccc3NS(C)(=O)=O)ccc21	CAL PDZ FP-1 80.4
Cc1ccc(NC(=O)C(c2ccc(Cl)cc2)N2CCCCC2)cc1 (stereo not given)	none
Cc1ccc(C(C(=O)NC(C)(C)C)N(CC2CCCO2)C(=O)CCC(=O)Nc2ccccn2)cc1 (stereo not given)	CAL PDZ FP-1 84.5
CCc1nnc(NC(=O)Nc2ccc(OC)cc2)s1	none
COc1ccc(N2CCN(C(=S)NCc3ccc(C)cc3)CC2)cc1	CAL PDZ FP-1 32
COC(=O)c1ccccc1NC(=O)C1CCN(C(=O)Cc2ccccc2)CC1	none (no result: CAL PDZ FP-1)
O=C1OCCC1=Cc1ccccc1	none
Cc1cc(C)c2nc(C(F)(F)F)c(C#N)c(N)c2c1	none
COc1cccc(CN(C)C(=O)c2ccc(Oc3ccccc3)cc2)c1OC	none (no result: Rtt109 Vps75)
NC(=O)C1CCCN(Cc2c(C(=O)N3CCc4ccccc4C3)nc3ccc(Cl)cn23)C1 (stereo not given)	none
CCCN(CCC)C(=O)C1CCCN1S(=O)(=O)c1cccc2nsnc12 (stereo not given)	none
CCCCN(CC)CCNC(=O)c1cc2c(=O)n(C)c3ccccc3c2n1C	none (no result: CAL PDZ FP-1)
O=c1oc(Nc2cccc(F)c2)nc2ccccc12	none (no result: CAL PDZ FP-2)
CCOC(=O)c1c(C)[nH]c(C(=O)OCC(=O)Nc2ccc(OC)c(Cl)c2)c1C	dFosB act 140
Fc1ccc(OCCCCN2CCOCC2)cc1	none
O=[N+]([O-])c1ccc(/C=N/Nc2nc(-c3ccccc3)c3cc(Br)ccc3n2)o1	dFosB act 23
OC(COc1ccc(F)cc1Cl)CN1CCC(Cc2ccccc2)CC1 (stereo not given)	Dyrk1A ADPGlo 51
Cc1ccc(NC(=O)CN(C)C(=O)c2ccc3[nH]c4c(c3c2)CC(C)CC4)cc1 (stereo not given)	CAL PDZ FP-1 74.0
Cc1cc(C)nc(NC(=O)Cc2ccc(Cl)cc2)c1	CAL PDZ FP-1 33
CCc1ccccc1NC(=O)c1nnn(CC(=O)Nc2ccccc2C)c1N	none
COC(=O)[C@H](Cc1ccc(O)cc1)NC(=O)Cn1cnc2c(OCc3ccccc3)ncnc21	none (no result: Dyrk1A ADPGlo)
Cc1c(NC(=O)CS(=O)(=O)c2ccccc2)c(=O)n(-c2ccccc2)n1C	none
COc1cc(OC)cc(C(=O)NNC(=O)c2ccccn2)c1	none (no result: Rtt109 Vps75)
O=C(Cn1nc(Cc2cccnc2)c2ccccc2c1=O)Nc1cc(F)ccc1F	CAL PDZ FP-1 66
COc1ccc(-c2ccc(SCC(=O)c3ccccc3)nn2)cc1OC	CAL PDZ FP-1 71.1
CCOc1ccc(-c2ccc(SC)nn2)cc1	Dyrk1A ADPGlo 55.7
C(=C\c1nccc2c1[nH]c1ccccc12)/c1ccccc1	dFosB act 42 (no result: Rtt109 Vps75)
COC(=O)/C=C/COc1ccccc1[N+](=O)[O-]	CAL PDZ FP-1 35
Cc1ccc(C(=O)Nc2ccc(C(=O)O)cc2NC(=O)c2ccc(C)cc2)cc1	none (no result: Dyrk1A ADPGlo)
O=C(NNS(=O)(=O)c1ccccc1[N+](=O)[O-])c1cccc(Br)c1	CAL PDZ FP-1 51.1
COc1cc(OC)cc(C(=O)NNC(=S)NC(=O)c2cccnc2)c1	CAL PDZ FP-1 61
Cc1cccc(-n2nnnc2SCC(=O)Nc2cccc(S(N)(=O)=O)c2)c1	none (no result: Dyrk1A ADPGlo)
CC(C)C(C(=O)Nc1ccccc1F)N1C(=O)c2ccccc2C1=O (stereo not given)	none (no result: CAL PDZ FP-1)
O=C1/C(=C/c2ccccn2)SC(=S)N1Nc1ncc(C(F)(F)F)cc1Cl	none
O=C1NC(=S)CN1c1ccccc1	Rtt109 Vps75 140.7
O=C(/C=C/c1ccccc1)CC(=O)c1ccccc1	none
COc1ccc(C2NCCc3c2[nH]c2ccccc32)cc1CSc1nc2ccccc2s1 (stereo not given)	dFosB act 80
Cn1c(=Nc2ccc(N3CCOCC3)cc2)ccc2ccccc21	none (no result: CAL PDZ FP-2)

High-throughput results from PubChem BioAssay.
